Data from BindingDB's records for doi:10.1016/j.bmcl.2014.05.064 (The University of Tokyo, 2014).

Biological target: T1, NPC intracellular cholesterol transporter 1 [I1061T] (Homo sapiens, UniProt O15118, I1061T)
T1 construct: gene NPC1
Assay: Binding affinity to FLAG/tGFP-tagged NPC1 I1061T mutant (unknown origin) expressed in HEK293 cells assessed as localization after 24 hrs by fluorescence microscopy
How it was run: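 HEK293 cells stably expressing NPC1 I1061T-tGFP were exposed to compound for 24 h, fixed, and nuclei stained with Hoechst 33342. In the images, each cell was scored by tGFP pattern: ER 0, mixed ER+vesicle 0.5, vesicular 1. Scores were averaged to give the vesicular-localization percentage, and EC50 was taken from concentration-response. Data are mean ± standard deviation of three independent experiments.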

T1 sequence (O15118 23-1278 I1061T limits assumed): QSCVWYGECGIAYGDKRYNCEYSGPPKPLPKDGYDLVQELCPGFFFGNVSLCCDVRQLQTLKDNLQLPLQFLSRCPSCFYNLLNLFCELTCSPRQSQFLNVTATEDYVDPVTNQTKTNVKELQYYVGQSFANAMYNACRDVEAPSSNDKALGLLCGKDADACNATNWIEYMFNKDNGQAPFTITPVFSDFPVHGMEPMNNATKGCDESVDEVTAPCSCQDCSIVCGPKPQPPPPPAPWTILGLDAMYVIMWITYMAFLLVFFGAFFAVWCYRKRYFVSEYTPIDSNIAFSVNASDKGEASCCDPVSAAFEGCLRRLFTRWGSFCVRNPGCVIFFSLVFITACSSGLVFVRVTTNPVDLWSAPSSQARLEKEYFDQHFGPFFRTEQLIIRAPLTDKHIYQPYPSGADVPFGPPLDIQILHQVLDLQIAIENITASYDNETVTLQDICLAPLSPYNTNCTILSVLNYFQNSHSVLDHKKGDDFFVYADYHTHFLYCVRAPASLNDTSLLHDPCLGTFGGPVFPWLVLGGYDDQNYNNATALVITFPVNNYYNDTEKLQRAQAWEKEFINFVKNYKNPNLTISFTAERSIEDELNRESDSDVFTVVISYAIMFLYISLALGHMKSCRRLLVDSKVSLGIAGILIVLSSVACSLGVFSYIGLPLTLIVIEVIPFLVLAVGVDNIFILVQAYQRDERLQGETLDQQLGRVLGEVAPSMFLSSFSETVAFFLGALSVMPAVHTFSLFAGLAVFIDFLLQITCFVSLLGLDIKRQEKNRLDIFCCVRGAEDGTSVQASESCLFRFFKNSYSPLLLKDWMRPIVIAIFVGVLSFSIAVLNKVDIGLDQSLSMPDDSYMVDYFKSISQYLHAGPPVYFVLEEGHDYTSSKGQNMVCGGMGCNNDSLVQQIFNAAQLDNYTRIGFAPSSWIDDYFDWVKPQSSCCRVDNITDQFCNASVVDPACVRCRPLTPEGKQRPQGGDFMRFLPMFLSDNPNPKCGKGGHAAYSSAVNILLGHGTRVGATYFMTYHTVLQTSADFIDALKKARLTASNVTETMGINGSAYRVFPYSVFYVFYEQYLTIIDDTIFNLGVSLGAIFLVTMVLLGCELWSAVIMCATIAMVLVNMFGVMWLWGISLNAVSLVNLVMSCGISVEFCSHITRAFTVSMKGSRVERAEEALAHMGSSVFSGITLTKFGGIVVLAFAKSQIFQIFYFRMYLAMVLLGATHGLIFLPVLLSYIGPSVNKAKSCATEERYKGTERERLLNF

Structure (SMILES) | EC50 [nM]
C[C@H](CNC(=O)c1cc(C(F)(F)F)cc(C(F)(F)F)c1)[C@H]1CC[C@H]2[C@@H]3C[C@@H](O)[C@@]4(O)C[C@@H](OCC(=O)N5CCOCC5)CC[C@]4(C)[C@H]3CC[C@]12C | 86
CC(C)CCC[C@@H](C)[C@H]1CC[C@H]2[C@@H]3C[C@@H](O)[C@@]4(O)C[C@@H](OCC(=O)N5CCOCC5)CC[C@]4(C)[C@H]3CC[C@]12C | 150
CC(C)CCC[C@@H](C)[C@H]1CC[C@H]2[C@@H]3C(=O)C=C4C[C@@H](OCC(=O)N5CCOCC5)CC[C@]4(C)[C@H]3CC[C@]12C | 290
CC(C)CCC[C@@H](C)[C@H]1CC[C@H]2[C@@H]3[C@@H](O)C=C4C[C@@H](OCC(=O)N5CCOCC5)CC[C@]4(C)[C@H]3CC[C@]12C | 360
CC[C@H](/C=C/[C@@H](C)[C@H]1CC[C@H]2[C@@H]3C[C@@H](O)[C@@]4(O)C[C@@H](OCC(=O)N5CCOCC5)CC[C@]4(C)[C@H]3CC[C@]12C)C(C)C | 360
CC(C)C(=O)NC[C@@H](C)[C@H]1CC[C@H]2[C@@H]3C[C@@H](O)[C@@]4(O)C[C@@H](OCC(=O)N5CCOCC5)CC[C@]4(C)[C@H]3CC[C@]12C | 370
CC(C)CCC[C@@H](C)[C@H]1CC[C@H]2[C@@H]3C[C@@H](O)[C@@]4(O)C[C@@H](OCC(=O)N(CCO)CCO)CC[C@]4(C)[C@H]3CC[C@]12C | 560
CC(C)CCC[C@@H](C)[C@H]1CC[C@H]2[C@@H]3C[C@@H](O)[C@@]4(O)C[C@@H](OCC(N)=O)CC[C@]4(C)[C@H]3CC[C@]12C | 840
C[C@H](CCCC(C)(C)O)[C@H]1CC[C@H]2[C@@H]3CC=C4C[C@@H](OCC(=O)N5CCOCC5)CC[C@]4(C)[C@H]3CC[C@]12C | 880
CC(C)CCC[C@@H](C)[C@H]1CC[C@H]2[C@@H]3C[C@@H](O)[C@@]4(O)C[C@@H](OCCN5CCOCC5)CC[C@]4(C)[C@H]3CC[C@]12C | 1000
C[C@H](CCCC(C)(C)O)[C@H]1CC[C@H]2[C@@H]3CC=C4C[C@@H](OCC(=O)N(C)C)CC[C@]4(C)[C@H]3CC[C@]12C | 1400
C[C@H](CCCC(C)(C)O)[C@H]1CC[C@H]2[C@@H]3C(=O)C=C4C[C@@H](O)CC[C@]4(C)[C@H]3CC[C@]12C | 1500
CC(C)CCC[C@@H](C)[C@H]1CC[C@H]2[C@@H]3CC(=O)[C@@]4(O)C[C@@H](O)CC[C@]4(C)[C@H]3CC[C@]12C | 1700
C[C@H](CCCC(C)(C)O)[C@H]1CC[C@H]2[C@@H]3C[C@@H](O)[C@@]4(O)C[C@@H](O)CC[C@]4(C)[C@H]3CC[C@]12C | 1700
CCN(CC)C(=O)CC[C@@H](C)[C@H]1CC[C@H]2[C@@H]3CC=C4C[C@@H](O)CC[C@]4(C)[C@H]3CC[C@]12C | 1700
CC(C)CCC[C@@H](C)[C@H]1CC[C@H]2[C@@H]3C[C@@H](O)[C@@]4(O)C[C@@H](OCC(=O)N5CCCCC5)CC[C@]4(C)[C@H]3CC[C@]12C | 1800
C[C@H](CCCC(C)(C)O)[C@H]1CC[C@H]2[C@@H]3[C@@H](O)C=C4C[C@@H](O)CC[C@]4(C)[C@H]3CC[C@]12C | 1900

Structure (SMILES) | EC50 [nM]
CC(C)CCC[C@@H](C)[C@H]1CC[C@H]2[C@@H]3[C@@H](O)C=C4C[C@@H](OCCO)CC[C@]4(C)[C@H]3CC[C@]12C | 3400
C[C@H](CCCC(C)(C)O)[C@H]1CC[C@H]2[C@@H]3CCC4=CC(=O)CC[C@]4(C)[C@H]3CC[C@]12C | 4000
CCN(CC)C(=O)CO[C@H]1CC[C@@]2(C)C(=CC[C@H]3[C@@H]4CC[C@H]([C@H](C)CCCC(C)(C)O)[C@@]4(C)CC[C@@H]32)C1 | 4800
CC(C)CCC[C@@H](C)[C@H]1CC[C@H]2[C@@H]3[C@@H](O)C=C4C[C@@H](OC(=O)N5CCOCC5)CC[C@]4(C)[C@H]3CC[C@]12C | 6100
C[C@H](CNC(=O)N(C)C)[C@H]1CC[C@H]2[C@@H]3C[C@@H](O)[C@@]4(O)C[C@@H](OCC(=O)N5CCOCC5)CC[C@]4(C)[C@H]3CC[C@]12C | 6800
CCN(CC)CCO[C@H]1CC[C@@]2(C)C(=CC[C@H]3[C@@H]4CC[C@H]([C@H](C)CCCC(C)(C)O)[C@@]4(C)CC[C@@H]32)C1 | 9900
C[C@H](COc1cc(C(F)(F)F)cc(C(F)(F)F)c1)[C@H]1CC[C@H]2[C@@H]3C[C@@H](O)[C@@]4(O)C[C@@H](OCC(=O)N5CCOCC5)CC[C@]4(C)[C@H]3CC[C@]12C | > 10000
CC(C)CCC[C@@H](C)[C@H]1CC[C@H]2[C@@H]3CC(=O)[C@H]4C[C@@H](O)CC[C@]4(C)[C@H]3CC[C@]12C [5alpha-CHOLESTAN-3beta-OL-6-ONE] | 3400
C[C@H](CCCC(C)(C)O)[C@H]1CC[C@H]2[C@@H]3CC=C4C[C@@H](O)CC[C@]4(C)[C@H]3CC[C@]12C [(1S,2R,5S,10S,11S,14R,15R)-14-[(2R)-6-hydroxy-6-methylheptan-2-yl]-2,15-dimethyltetracyclo[8.7.0.0^{2,7}.0^{11,15}]heptadec-7-en-5-ol] | 3300
CC(C)CC[C@H](O)[C@@H](C)[C@H]1CC[C@H]2[C@@H]3CC=C4C[C@@H](O)CC[C@]4(C)[C@H]3CC[C@]12C [(1S,2R,5S,10S,11S,14R,15S)-14-[(2S,3S)-3-hydroxy-6-methylheptan-2-yl]-2,15-dimethyltetracyclo[8.7.0.0^{2,7}.0^{11,15}]heptadec-7-en-5-ol] | 2900
C[C@H](CCC(=O)N(C)C)[C@H]1CC[C@H]2[C@@H]3CC=C4C[C@@H](O)CC[C@]4(C)[C@H]3CC[C@]12C [(4R)-4-[(1S,2R,5S,10S,11S,14R,15R)-5-hydroxy-2,15-dimethyltetracyclo[8.7.0.0^{2,7}.0^{11,15}]heptadec-7-en-14-yl]-N,N-dimethylpentanamide] | 3100
CC(C)CCC[C@@H](C)[C@H]1CC[C@H]2[C@@H]3C[C@@H](O)[C@@]4(O)C[C@@H](O)CC[C@]4(C)[C@H]3CC[C@]12C [CHEBI:28082] | 1700
CC(C)CCC[C@@H](C)[C@H]1CC[C@H]2[C@@H]3[C@@H](O)C=C4C[C@@H](O)CC[C@]4(C)[C@H]3CC[C@]12C [CHEBI:42989] | 3400
CC(C)CCC[C@@H](C)[C@H]1CC[C@H]2[C@@H]3C(=O)C=C4C[C@@H](O)CC[C@]4(C)[C@H]3CC[C@]12C [CHEBI:64294] | 8700
CC(C)CCC[C@@H](C)[C@H]1CC[C@H]2[C@@H]3CC[C@@]4(O)[C@@H](O)[C@@H](O)CC[C@]4(C)[C@H]3CC[C@]12C [Cholestane-3b,4b,5a-triol] | 4300
C[C@]12CC[C@H](O)CC1=CC[C@@H]1[C@@H]2CC[C@]2(C)C(=O)CC[C@@H]12 [Prasterone] | > 10000
